≈ marks a conversion by molar mass, not a printed value.

Common to all, as to type: functional
In assay [1] the test system is Mycobacterium kansasii. Put plainly: In vitro inhibition of Mycobacterium Kansasi (My 6 509/96) growth after 7 days culture. Particulars: 168 h.
Assay [2] relates to Mycobacterium kansasii. Put plainly: In vitro inhibition of Mycobacterium Kansasi (My 6 509/96) growth after 14 days culture. As to conditions: 336 h.
Assay [3] has as its system Mycobacterium tuberculosis. Put plainly: In vitro inhibition of Mycobacterium Tuberculosis (My 331/88) growth after 21 days culture. As to conditions: 504 h. In short, it runs like this: (§1)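 Micromethod broth MIC. Compounds tested at 500, 250, 125, 32, 16, 8, 4 and 2, plus one intermediate level between 125 and 32. Plates incubated at 37 C and read at 7, 14 and 21 days. MIC is the lowest concentration at which growth of the mycobacteria was inhibited. MIC could not be set where solubility in the test medium was limited.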

Assay [4] has as its system Mycobacterium tuberculosis. Put plainly: In vitro inhibition of Mycobacterium Tuberculosis (My 331/88) growth after 14 days culture. Particulars: 336 h. In short, it runs like this:
as §1

In assay [5] the test system is Mycobacterium avium. In words: In vitro inhibition of Mycobacterium Avium (My 330/88) growth after 21 days culture. As to conditions: 504 h. In short, it runs like this:
as §1

Assay [6] has as its system Mycobacterium kansasii. Put plainly: In vitro inhibition of Mycobacterium Kansasi (My 235/80) growth after 14 days culture. Particulars: 336 h.
Assay [7] relates to Mycobacterium avium. In words: In vitro inhibition of Mycobacterium Avium growth after 14 days culture. Particulars: 336 h. The method in brief:
as §1

The subject of assay [8] is Mycobacterium kansasii. In words: In vitro inhibition of Mycobacterium Kansasi (My 6 509/96) growth after 21 days culture. Particulars: 504 h.
The subject of assay [9] is Mycobacterium kansasii. Put plainly: In vitro inhibition of Mycobacterium Kansasi (My 235/80) growth after 7 days culture. Particulars: 168 h.
The subject of assay [10] is Mycobacterium kansasii. Put plainly: In vitro inhibition of Mycobacterium Kansasi (My 235/80) growth after 21 days culture. Particulars: 504 h.

The MIC is the lowest concentration found to suppress growth. Higher therefore signals weaker potency. As to `O=[N+]([O-])c1ccc(CSc2nc3ccccc3s2)cc1`, the MIC in assay [1] is 32 µM (≈ 9.68 µg/mL); in assay [2], greater than 32 µM; in [3], greater than 125 µM; in assay [4], greater than 32 µM; in assay [5], greater than 62 µM; in assay [6], greater than 62 µM. Moreover, the MIC in assay [7] is 32 µM (≈ 9.68 µg/mL); in [8], greater than 125 µM; in assay [9], 32 µM (≈ 9.68 µg/mL); in assay [10] it was greater than 250 µM.
Consider `O=[N+]([O-])c1ccccc1CSc1nc2ccccc2o1`, for which the minimum inhibitory concentration (MIC) is 62 µM (≈ 17.8 µg/mL) in assay [1]; greater than 62 µM in assay [2]; greater than 250 µM in assay [3]; greater than 250 µM in assay [4]; greater than 125 µM in assay [5]; 125 µM (≈ 35.8 µg/mL) in assay [6]. The minimum inhibitory concentration (MIC) in assay [7] is greater than 125 µM; in [8], greater than 62 µM; in [9], 125 µM (≈ 35.8 µg/mL); in [10] it was greater than 125 µM.
With `c1ccc(CSc2nc3ccccc3o2)cc1`, the MIC came out at 32 µM (≈ 7.72 µg/mL) in [1]; 125 µM (≈ 30.2 µg/mL) in [2]; 500 µM (≈ 121 µg/mL) in [3]; 250 µM (≈ 60.3 µg/mL) in [4]; 125 µM (≈ 30.2 µg/mL) in assay [5]; 250 µM (≈ 60.3 µg/mL) in [6]. For the same compound, the minimum inhibitory concentration (MIC) is 62 µM (≈ 15 µg/mL) in assay [7], 250 µM (≈ 60.3 µg/mL) in assay [8], 125 µM (≈ 30.2 µg/mL) in assay [9] and 250 µM (≈ 60.3 µg/mL) in assay [10].
On to `Sc1nc2ccccc2o1`, for which the MIC in assay [1] was determined as 250 µM (≈ 37.8 µg/mL); in [2], 500 µM (≈ 75.6 µg/mL); in [3], 500 µM (≈ 75.6 µg/mL); in [4], 500 µM (≈ 75.6 µg/mL); in assay [5], 500 µM (≈ 75.6 µg/mL); in assay [6] it was 1000 µM (≈ 151 µg/mL). Also, the minimum inhibitory concentration (MIC) in [7] turned out to be 250 µM (≈ 37.8 µg/mL); in assay [8], 1000 µM (≈ 151 µg/mL); in assay [9], 500 µM (≈ 75.6 µg/mL); in assay [10], 1000 µM (≈ 151 µg/mL).
`O=[N+]([O-])c1cccc(CSc2nc3ccccc3o2)c1`: the MIC in assay [1] is 32 µM (≈ 9.16 µg/mL); in assay [2], 32 µM (≈ 9.16 µg/mL); in [3], 125 µM (≈ 35.8 µg/mL); in [4], greater than 62 µM; in assay [5] it was greater than 62 µM; in [6], greater than 32 µM. In addition, the MIC is greater than 32 µM in assay [7], greater than 32 µM in assay [8], 32 µM (≈ 9.16 µg/mL) in [9] and greater than 32 µM in assay [10].
In the case of `O=[N+]([O-])c1cccc(CSc2nc3ccccc3s2)c1`, the minimum inhibitory concentration (MIC) was 32 µM (≈ 9.68 µg/mL) in [1]; 62 µM (≈ 18.7 µg/mL) in assay [2]; greater than 125 µM in assay [3]; greater than 62 µM in assay [4]; 62 µM (≈ 18.7 µg/mL) in assay [5]; greater than 125 µM in [6]. Further, the MIC in assay [7] was 62 µM (≈ 18.7 µg/mL); in assay [8], greater than 62 µM; in assay [9], 62 µM (≈ 18.7 µg/mL); in [10] it was greater than 125 µM.
Take `N#Cc1cccc(CSc2nc3ccccc3o2)c1`: the minimal inhibitory concentration (MIC) in assay [1] was 32 µM (≈ 8.52 µg/mL); in assay [2], 62 µM (≈ 16.5 µg/mL); in [3] it was 125 µM (≈ 33.3 µg/mL); in assay [4], 125 µM (≈ 33.3 µg/mL); in assay [5] it was 62 µM (≈ 16.5 µg/mL); in assay [6] it was 62 µM (≈ 16.5 µg/mL). Further, the MIC amounted to 62 µM (≈ 16.5 µg/mL) in assay [7], 62 µM (≈ 16.5 µg/mL) in assay [8], 32 µM (≈ 8.52 µg/mL) in [9] and 125 µM (≈ 33.3 µg/mL) in [10].
As to `N#Cc1cccc(CSc2nc3ccccc3s2)c1`, the MIC in assay [1] was 32 µM (≈ 9.04 µg/mL); in assay [2], 62 µM (≈ 17.5 µg/mL); in assay [3], 250 µM (≈ 70.6 µg/mL); in assay [4], 62 µM (≈ 17.5 µg/mL); in assay [5], 62 µM (≈ 17.5 µg/mL); in assay [6], 250 µM (≈ 70.6 µg/mL). For the same compound, the MIC in [7] came to 32 µM (≈ 9.04 µg/mL); in assay [8], 125 µM (≈ 35.3 µg/mL); in assay [9], 125 µM (≈ 35.3 µg/mL); in [10] it was 500 µM (≈ 141 µg/mL).
Consider `O=[N+]([O-])c1ccc(CSc2nc3ccccc3o2)cc1`, for which the MIC is 32 µM (≈ 9.16 µg/mL) in assay [1]; 32 µM (≈ 9.16 µg/mL) in [2]; greater than 125 µM in assay [3]; greater than 62 µM in assay [4]; greater than 62 µM in [5]; 32 µM (≈ 9.16 µg/mL) in [6]. The minimum inhibitory concentration (MIC) was greater than 32 µM in assay [7], greater than 32 µM in assay [8], 32 µM (≈ 9.16 µg/mL) in [9] and greater than 62 µM in assay [10].

The values above are taken from ChEMBL document CHEMBL1134964, “Heterocyclic benzazole derivatives with antimycobacterial in vitro activity” (2002).
